Measurements reported in ChEMBL document CHEMBL4699588, “Structure-Activity Relationships of Noncovalent Immunoproteasome β5i-Selective Dipeptides” (J Med Chem, 2020).
Values belong to the compound of their own block, whether it stands above or below them. The source made the active and inactive calls. The calls are words filed in the database; no cut-off is given here.

Assays:
[1] = target: T1, Proteasome subunit beta type-9 (Homo sapiens) (UniProt P28065); experiment: Inhibition of human 20S immunoproteasome beta 1 at 33.3 uM relative to control
T1 sequence (whole entry): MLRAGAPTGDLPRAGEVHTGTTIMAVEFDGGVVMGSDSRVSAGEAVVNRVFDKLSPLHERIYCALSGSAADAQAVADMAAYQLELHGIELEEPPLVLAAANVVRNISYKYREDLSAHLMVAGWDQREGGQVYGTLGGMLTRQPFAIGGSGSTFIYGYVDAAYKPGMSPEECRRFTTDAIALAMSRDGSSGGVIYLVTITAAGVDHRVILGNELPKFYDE

[2] = target: T2, Proteasome subunit beta type-10 (Homo sapiens) (UniProt P40306); experiment: Inhibition of human 20S immunoproteasome beta 2 at 33.3 uM relative to control
T2 sequence (whole entry): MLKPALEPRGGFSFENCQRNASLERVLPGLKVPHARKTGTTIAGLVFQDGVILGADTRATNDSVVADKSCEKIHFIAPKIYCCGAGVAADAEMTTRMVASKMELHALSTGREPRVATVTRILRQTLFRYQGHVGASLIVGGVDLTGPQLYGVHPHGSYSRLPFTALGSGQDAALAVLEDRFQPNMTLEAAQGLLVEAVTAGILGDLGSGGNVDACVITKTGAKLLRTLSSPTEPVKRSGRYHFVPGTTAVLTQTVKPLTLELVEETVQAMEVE

[3] = Inhibition of anti-CD3 antibody-stimulated T cell proliferation in human PBMCs; format: functional, tissue-based; details: PBMC
[4] = target: Trypsin (Homo sapiens) (UniProt P07477+P07478+P35030); experiment: Inhibition of trypsin (unknown origin) at 11.1 to 100 uM; details: dose 11.1-100 µM
[5] = target: Procathepsin L (Homo sapiens) (UniProt P07711); experiment: Inhibition of cathepsin L (unknown origin) at 11.1 to 100 uM; details: dose 11.1-100 µM
Procathepsin L (Homo sapiens), sequence (P07711 114-333 limits assumed): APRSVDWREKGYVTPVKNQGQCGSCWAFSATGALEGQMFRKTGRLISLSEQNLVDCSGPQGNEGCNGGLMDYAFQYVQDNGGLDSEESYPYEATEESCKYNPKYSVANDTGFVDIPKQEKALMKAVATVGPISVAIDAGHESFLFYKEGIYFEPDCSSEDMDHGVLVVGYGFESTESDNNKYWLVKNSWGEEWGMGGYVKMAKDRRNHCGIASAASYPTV

[6] = species: Homo sapiens; experiment: Inhibition of alpha-chymotrypsin (unknown origin) at 11.1 to 100 uM; details: dose 11.1-100 µM
[7] = target: proteasome subunit beta type-6, β1c, PSMB6 (Homo sapiens) (UniProt P28072); experiment: Inhibition of human 20S constitutive proteasome beta 1 at 33.3 uM relative to control
proteasome subunit beta type-6, β1c, PSMB6 (Homo sapiens), sequence (P28072 whole entry, looked up): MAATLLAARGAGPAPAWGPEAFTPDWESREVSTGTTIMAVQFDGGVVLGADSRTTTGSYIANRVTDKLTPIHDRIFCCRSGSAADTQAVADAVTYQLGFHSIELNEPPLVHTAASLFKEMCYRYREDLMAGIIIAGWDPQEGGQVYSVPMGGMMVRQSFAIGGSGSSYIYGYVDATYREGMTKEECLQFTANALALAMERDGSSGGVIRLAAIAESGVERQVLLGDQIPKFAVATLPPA

[8] = target: proteasome subunit beta type-7, β2c, PSMB7 (Homo sapiens) (UniProt Q99436); experiment: Inhibition of human 20S constitutive proteasome beta 2 at 33.3 uM relative to control
proteasome subunit beta type-7, β2c, PSMB7 (Homo sapiens), sequence (Q99436 whole entry, looked up): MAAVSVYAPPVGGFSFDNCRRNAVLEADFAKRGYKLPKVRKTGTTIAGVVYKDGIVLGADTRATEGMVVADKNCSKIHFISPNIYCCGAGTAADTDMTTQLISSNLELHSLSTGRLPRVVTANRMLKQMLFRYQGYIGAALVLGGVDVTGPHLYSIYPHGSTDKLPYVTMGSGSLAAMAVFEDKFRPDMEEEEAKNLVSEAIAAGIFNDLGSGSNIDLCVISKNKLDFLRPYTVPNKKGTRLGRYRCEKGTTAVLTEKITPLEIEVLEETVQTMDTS

[9] = target: T3, Proteasome Macropain subunit MB1 (Homo sapiens, UniProt P28074); experiment: Inhibition of human constitutive 20S proteasome beta 5 chymotrypsin-like activity
T3 sequence (P28074 whole entry): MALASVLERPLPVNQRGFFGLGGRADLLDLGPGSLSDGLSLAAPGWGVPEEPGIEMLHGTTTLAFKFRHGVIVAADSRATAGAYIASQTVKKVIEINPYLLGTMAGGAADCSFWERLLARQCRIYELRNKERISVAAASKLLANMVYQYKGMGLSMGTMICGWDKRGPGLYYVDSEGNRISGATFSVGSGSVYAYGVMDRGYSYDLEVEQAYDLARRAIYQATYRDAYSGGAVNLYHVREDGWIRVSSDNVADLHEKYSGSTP
In short: (§1)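 Purified human proteasomes were used in a 96-well format assay: immunoproteasome i-20S from PBMC and constitutive c-20S from red blood cells. The readout was fluorogenic AMC peptide substrate cleavage on a plate reader, and IC50 values were determined from it.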

[10] = species: Homo sapiens; experiment: Selectivity index, ratio of IC50 for inhibition of human constitutive 20S proteasome beta 5 chymotrypsin-like activity to IC50 for inhibition of human 20S immunoproteasome beta 5 chymotrypsin-like activity
[11] = target: T4, Proteasome subunit beta type-8 (Homo sapiens, UniProt P28062); experiment: Inhibition of human 20S immunoproteasome beta 5 chymotrypsin-like activity; in short: as §1
T4 sequence (P28062 whole entry): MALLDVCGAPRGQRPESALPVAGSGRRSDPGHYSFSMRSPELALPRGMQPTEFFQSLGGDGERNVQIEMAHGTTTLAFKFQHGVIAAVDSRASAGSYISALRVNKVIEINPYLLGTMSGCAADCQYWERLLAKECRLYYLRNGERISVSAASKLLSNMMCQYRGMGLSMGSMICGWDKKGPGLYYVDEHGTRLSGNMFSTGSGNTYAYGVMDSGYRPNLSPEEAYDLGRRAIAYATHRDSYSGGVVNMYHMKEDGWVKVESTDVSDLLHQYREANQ

[12] = target: T4, Proteasome subunit beta type-8; experiment: Inhibition of human 20S immunoproteasome beta 5 chymotrypsin-like activity in human KARPAS-1106P cells incubated for 2 hrs by proteasome-Glo assay; format: cell-based

SMILES: COC[C@H](NC(=O)[C@H](CCC(=O)NC(C)(C)C)NS(=O)(=O)c1ccc(C)cc1)C(=O)NCc1ccc(F)c2ccccc12
inhibition [1]: < 50%
inhibition [2]: < 50%
EC50 [3]: 18 nM
inhibition [4]: inactive
inhibition [5]: inactive
inhibition [6]: inactive
inhibition [7]: < 50%
inhibition [8]: < 50%

SMILES: NC(=O)C[C@H](NC(=O)CCc1ccccc1)C(=O)N[C@@H](Cc1ccc(F)cc1)C(=O)NCc1cccc2ccccc12
IC50 [9]: > 100 µM
Ratio IC50 [10]: > 2.8

SMILES: C[C@H](NC(=O)[C@H](CC(=O)NOC(C)(C)C)NC(=O)CCc1ccccc1)C(=O)NCc1cccc2[nH]ccc12
IC50 [11]: 28.4 nM
IC50 [9]: 0.17 µM
Ratio IC50 [10]: 6

SMILES: COC[C@H](NC(=O)[C@H](CC(=O)NC(C)(C)C)NC(=O)CCc1ccccc1)C(=O)NCc1cccc2ccccc12
Ratio IC50 [10]: 71

SMILES: COC[C@H](NC(=O)[C@H](CC(=O)NOC(C)(C)C)NC(=O)CCc1ccccc1)C(=O)NCc1cccc2cccnc12
IC50 [11]: 83.7 nM
IC50 [9]: 1.04 µM
Ratio IC50 [10]: 12

SMILES: C[C@H](NC(=O)[C@H](CC(=O)NC(C)(C)C)NC(=O)C(=O)c1c[nH]c2ccccc12)C(=O)NCc1cccc2ccccc12
inhibition [1]: < 50%
inhibition [2]: < 50%
EC50 [3]: 21 nM
inhibition [4]: inactive
inhibition [5]: Active
inhibition [6]: Active
inhibition [7]: < 50%
inhibition [8]: < 50%

SMILES: Cc1cc(C(=O)N[C@@H](CCC(=O)NC(C)(C)C)C(=O)N[C@@H](C)C(=O)NCc2ccc(F)c3ccccc23)no1
inhibition [1]: < 50%
inhibition [2]: < 50%
EC50 [3]: 73 nM
inhibition [4]: inactive
inhibition [5]: inactive
inhibition [6]: inactive
inhibition [7]: < 50%
inhibition [8]: < 50%

SMILES: COC[C@H](NC(=O)[C@H](CC(=O)NOC(C)(C)C)NC(=O)CCc1ccccc1)C(=O)NCc1cccc(OC)c1OC
IC50 [11]: 479 nM
IC50 [9]: 0.98 µM
Ratio IC50 [10]: 2

SMILES: Cc1ccc(S(=O)(=O)N[C@@H](CCC(=O)NC(C)(C)C)C(=O)N[C@@H](C)C(=O)NCc2ccc(F)c3ccccc23)cc1
inhibition [1]: < 50%
inhibition [2]: < 50%
EC50 [3]: 39 nM
inhibition [4]: inactive
inhibition [5]: inactive
inhibition [6]: inactive
inhibition [7]: < 50%
inhibition [8]: < 50%

SMILES: COC[C@H](NC(=O)[C@H](CC(=O)NC(C)(C)C)NS(=O)(=O)c1ccc(C)cc1)C(=O)NCc1ccc(F)c2ccccc12
inhibition [1]: < 50%
inhibition [2]: < 50%
EC50 [3]: 73 nM
inhibition [4]: inactive
inhibition [5]: inactive
inhibition [6]: inactive
inhibition [7]: < 50%
inhibition [8]: < 50%

SMILES: C[C@H](NC(=O)[C@H](CCC(=O)NC(C)(C)C)NC(=O)CCc1ccccc1)C(=O)NCc1ccc(F)c2ccccc12
IC50 [11]: 1.6 nM
inhibition [1]: < 50%
inhibition [2]: < 50%
IC50 [12]: 39 nM
EC50 [3]: 44 nM
inhibition [4]: inactive
inhibition [5]: inactive
inhibition [6]: inactive
inhibition [7]: < 50%
inhibition [8]: < 50%

SMILES: COC[C@H](NC(=O)[C@H](CC(=O)N1CCC1)NC(=O)CCc1ccccc1)C(=O)NCc1cccc2ccccc12
IC50 [9]: > 100 µM
Ratio IC50 [10]: > 7

SMILES: COC[C@H](NC(=O)[C@H](CC(=O)N(C)C)NC(=O)CCc1ccccc1)C(=O)NCc1cccc2ccccc12
IC50 [9]: > 100 µM
Ratio IC50 [10]: > 9

SMILES: COC[C@H](NC(=O)[C@H](CC(=O)NOC(C)(C)C)NC(=O)CCc1ccccc1)C(=O)NCc1cccc(OC)c1
IC50 [11]: 14.4 nM
IC50 [9]: 0.101 µM
Ratio IC50 [10]: 7

Next, values leading:

IC50 [11]: 2620 nM
IC50 [9]: 59 µM
Ratio IC50 [10]: 23
SMILES: C[C@H](NC(=O)[C@H](CC(=O)NOC(C)(C)C)NC(=O)CCc1ccccc1)C(=O)NCc1ccnc2ccccc12

Ratio IC50 [10]: 274
SMILES: COC[C@H](NC(=O)[C@H](CC(=O)NC(C)(C)C)NC(=O)c1cc(C)on1)C(=O)NCc1cccc2ccccc12

Ratio IC50 [10]: 28
SMILES: COC[C@H](NC(=O)[C@H](CC(=O)N1CCCC1)NC(=O)CCc1ccccc1)C(=O)NCc1cccc2ccccc12

Ratio IC50 [10]: 8
SMILES: CCN(CC)C(=O)C[C@H](NC(=O)CCc1ccccc1)C(=O)N[C@@H](COC)C(=O)NCc1cccc2ccccc12

IC50 [11]: 21700 nM
IC50 [9]: > 100 µM
Ratio IC50 [10]: > 5
SMILES: COC[C@H](NC(=O)CCc1ccccc1)C(=O)N[C@@H](C)C(=O)NCc1cccc2ccccc12

IC50 [11]: 501 nM
IC50 [9]: 27.2 µM
Ratio IC50 [10]: 54
SMILES: COC[C@H](NC(=O)[C@H](CC(=O)NOC(C)(C)C)NC(=O)CCc1ccccc1)C(=O)NCc1cccc2c1NCCC2

IC50 [11]: 1160 nM
IC50 [9]: 12.7 µM
Ratio IC50 [10]: 11
SMILES: C[C@H](NC(=O)[C@H](CC(=O)NOC(C)(C)C)NC(=O)CCc1ccccc1)C(=O)NCc1cccc2ncccc12

Ratio IC50 [10]: 58
SMILES: COC[C@H](NC(=O)[C@H](CC(=O)N1CCCCC1)NC(=O)CCc1ccccc1)C(=O)NCc1cccc2ccccc12
